Assay results: ChEMBL document CHEMBL1146725, “Discovery and SAR of potent, orally available and brain-penetrable 5,6-dihydro-4H-3-thia-1-aza-benzo[e]azulen- and 4,5-dihydro-6-oxa-3-thia-1-aza-benzo[e]azulen derivatives as neuropeptide Y Y5 receptor antagonists” (Bioorg Med Chem Lett, 2004)
“And” between values parts separate entries of the source, which are not always exact repeats. Equal entries are not always repeated.

How the values were obtained:
[1] = (§1) Concentration (30 mg/kg, p.o.) in rat hypothalamus after 2 hours; format: ADME, organism-based; settings: hypothalamus, po
In short: (§2)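 Male rats (RA238), fasted overnight, given 30 mg/kg by oral gavage (5 mL/kg) in 20% Cremophore EL/water (w/w). Plasma and hypothalamus were sampled at 2 and 6 h post-dose and levels measured by LC-MS. Values are the mean of 3-6 animals per time point, as µg/mL plasma and µg/g hypothalamus.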

Rattus norvegicus [2] = assay: as §1; format: ADME, organism-based; settings: in vivo, po, 2 h; in short: as §2
Rattus norvegicus [3] = assay: (§3) Concentration (30 mg/kg, p.o.) in rat hypothalamus after 6 hours; format: ADME, organism-based; settings: in vivo, po, 6 h; in short: as §2
Rattus norvegicus [4] = assay: (§4) Concentration (30 mg/kg, p.o.) in rat plasma after 6 hours; format: ADME, organism-based; settings: in vivo, po, 6 h; in short: as §2
[5] = biological target: T1, Neuropeptide Y receptor type 5 (Homo sapiens, UniProt Q15761); assay: In vitro binding affinity against human neuropeptide Y5 receptor
T1 sequence (Q15761 whole entry): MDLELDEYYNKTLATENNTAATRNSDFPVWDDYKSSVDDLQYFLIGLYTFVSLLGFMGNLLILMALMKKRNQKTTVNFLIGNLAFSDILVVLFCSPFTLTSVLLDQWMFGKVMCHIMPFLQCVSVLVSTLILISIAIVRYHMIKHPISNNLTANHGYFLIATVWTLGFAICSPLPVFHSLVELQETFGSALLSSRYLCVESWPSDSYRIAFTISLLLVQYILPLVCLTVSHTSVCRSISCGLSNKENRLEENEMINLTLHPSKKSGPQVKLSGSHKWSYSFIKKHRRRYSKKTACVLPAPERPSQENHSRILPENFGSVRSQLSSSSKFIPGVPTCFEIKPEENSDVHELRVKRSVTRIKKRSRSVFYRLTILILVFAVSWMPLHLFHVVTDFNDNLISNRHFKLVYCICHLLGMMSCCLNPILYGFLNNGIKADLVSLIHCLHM

[6] = (§5) Concentration (30 mg/kg, p.o.) in rat plasma after 2 hours; format: ADME, organism-based; settings: plasma, po; in short: as §2
Rattus norvegicus [7] = assay: as §5; format: ADME, organism-based; settings: in vivo, po, 2 h; in short: as §2
[8] = as §3; format: ADME, organism-based; settings: hypothalamus, po; in short: as §2
[9] = as §4; format: ADME, organism-based; settings: plasma, po; in short: as §2
[10] = biological target: T1, Neuropeptide Y receptor type 5; assay: In vitro binding affinity against human neuropeptide Y5 receptor measured as Ca+ response
In short: (§6)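 Reported as IC50 (nM), each value the mean of three separate experiments.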

[11] = biological target: T2, Neuropeptide Y receptor type 5 (Rattus norvegicus, UniProt Q63634); assay: In vitro binding affinity against rat neuropeptide Y5 receptor; in short: as §6
T2 sequence (Q63634 whole entry): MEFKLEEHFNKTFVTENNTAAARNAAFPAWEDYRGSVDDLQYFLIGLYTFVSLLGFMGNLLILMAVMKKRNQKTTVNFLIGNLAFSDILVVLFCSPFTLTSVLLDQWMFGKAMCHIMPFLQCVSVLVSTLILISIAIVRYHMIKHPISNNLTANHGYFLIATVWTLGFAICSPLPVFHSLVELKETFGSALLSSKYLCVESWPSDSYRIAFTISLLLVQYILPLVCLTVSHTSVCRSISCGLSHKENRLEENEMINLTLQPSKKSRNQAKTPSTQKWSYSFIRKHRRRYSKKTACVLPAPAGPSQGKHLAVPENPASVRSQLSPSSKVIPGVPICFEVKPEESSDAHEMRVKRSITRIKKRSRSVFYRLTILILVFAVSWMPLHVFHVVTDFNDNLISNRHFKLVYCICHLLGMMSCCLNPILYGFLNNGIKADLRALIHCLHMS

Row | concentration at 2 h [1] [ng/g] | Concentration (Rattus norvegicus [2]) | Concentration (Rattus norvegicus [3]) | Concentration (Rattus norvegicus [4]) | IC50 [5] [nM] | concentration at 2 h [6] [ng/mL] | Concentration (Rattus norvegicus [7]) [µg/mL] | concentration at 6 h [8] [ng/g] | concentration at 6 h [9] [ng/mL] | IC50 [10] [nM] | IC50 [11] [nM] | SMILES
1 | 6690 | 6.69 µg/g | 1.33 µg/g and 0.64 µg/g | 0.32 µg/mL and 0.14 µg/mL | 2 | 1600 | 1.6 | – | – | – | – | O=C([C@@H]1CCCO1)N1CCC(CNc2nc3c(s2)CCCc2ccc(F)cc2-3)CC1
2 | – | 0.86 µg/g and 2.44 µg/g | 0.67 µg/g | 0.22 µg/mL | 2 | – | – | 670 | 220 | – | – | O=C([C@H]1CCCO1)N1CCC(CNc2nc3c(s2)CCCc2ccc(F)cc2-3)CC1
3 | 1460 | – | – | – | 5 | 870 | – | 400 | 260 | 40 | 2.9 | Cc1ccc2c(c1)-c1nc(NCC3CCN(C(=O)[C@H]4CCCO4)CC3)sc1CCO2
4 | 2230 | – | – | – | 7 | 740 | – | 260 | 70 | 100 | 6 | CCCCC(=O)N1CCC(CNc2nc3c(s2)CCOc2ccc(F)cc2-3)CC1
